From ChEMBL document CHEMBL1137444, “Thiazole-diamides as potent gamma-secretase inhibitors” (Bioorg Med Chem Lett, 2007)
pIC50: −log10 of the molar value.

Columns and labels:
Gamma-secretase [1] = assay: Inhibition of gamma secretase C100Flag cleavaging activity in HeLa cell membranes assessed as M-amyloid beta-40 production by cell free assay; design: species or system Homo sapiens
How it was run: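 IC50 taken as the geometric mean of at least two experiments, each run with six data points.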

Gamma-secretase [2] = assay: Inhibition of gamma secretase activity in human H4 cells transfected with APP695 mutant assessed as beta amyloid(1-40) production by whole cell assay; format: cell-based
How it was run: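 Cells were plated at about 30,000 per well and left to attach for about 6 h at 37 °C. They were then washed to clear secreted Aβ and given fresh medium containing compound for overnight incubation at 37 °C. Secreted Aβ in the harvested medium was measured by immunoassay. IC50 is the geometric mean of at least two experiments, six data points each.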

Row | Compound | pIC50 (Gamma-secretase [1]) | pIC50 (Gamma-secretase [2])
1 | CCC[C@H](NC(=O)[C@@H](O)C(C)(C)C)C(=O)Nc1ncc(C(C)CCCC(C)(C)O)s1 (stereo partly specified) | 8.13 | 9.66
2 | CCC[C@H](NC(=O)Cc1cc(F)cc(F)c1)C(=O)Nc1nc(C)c(C(C)NCCC(C)C)s1 (stereo partly specified) | 8.30 | 8.70
3 | CCC[C@H](NC(=O)[C@H](O)c1ccccc1)C(=O)Nc1ncc(C(O)(CC)CC)s1 | 6.85 | 6.74
4 | CCC[C@H](NC(=O)[C@@H](O)C(C)(C)C)C(=O)Nc1ncc(C(C)CCCC(C)(C)OC)s1 (stereo partly specified) | 7.89 | 9.37
5 | CCC[C@H](NC(=O)C(=O)C(C)(C)C)C(=O)Nc1ncc(C(C)C)s1 | 6.94 | 7.77
6 | CCC[C@H](NC(=O)[C@@H](O)C(C)(C)C)C(=O)Nc1ncc(C(C)C)s1 | 7.35 | 7.70
7 | CCC[C@H](NC(=O)Cc1cc(F)cc(F)c1)C(=O)Nc1nc(C)c(C(C)NCC(C)C)s1 (stereo in doubt; 34b) | 7.48 | 7.50
8 | CCC[C@H](NC(=O)Cc1cc(F)cc(F)c1)C(=O)Nc1nc(C)c(C(C)NCC(C)C)s1 (stereo in doubt; 34a) | 8.51 | 8.60
9 | CCC[C@H](NC(=O)[C@@H](O)C(C)(C)C)C(=O)Nc1ncc([C@@H](C)CCCC(C)(C)OC)s1 | 8.00 | 9.96
10 | CCC[C@H](NC(=O)Cc1cc(F)cc(F)c1)C(=O)Nc1ncc(C(C)NCc2ccccc2)s1 (stereo partly specified) | 8.52 | 8.85
11 | CCC[C@H](NC(=O)[C@@H](O)C(C)C)C(=O)Nc1ncc(C(C)CCCC(C)(C)OC)s1 (stereo partly specified) | 8.23 | 9.52
12 | COC(C)(C)CCCC(C)c1cnc(NC(=O)[C@H](C)NC(=O)CCc2cc(F)cc(F)c2)s1 (stereo partly specified) | 7.52 | 9.66
13 | CC[C@H](NC(=O)CCc1cc(F)cc(F)c1)C(=O)Nc1ncc(C(C)CCCC(C)(C)OC)s1 (stereo partly specified) | 7.87 | 10.10
14 | CCC[C@H](NC(=O)Cc1cc(F)cc(F)c1)C(=O)Nc1ncc(C(C)N2CCOCC2)s1 (stereo partly specified) | 8.42 | 8.62
15 | CC[C@H](NC(=O)CCc1cc(F)cc(F)c1)C(=O)Nc1ncc([C@@H](C)CCCC(C)(C)OC)s1 | 7.52 | 10.00
16 | CCC[C@H](NC(=O)[C@@H](O)c1cc(F)cc(F)c1)C(=O)Nc1ncc(C(CC)CC)s1 | 8.21 | 9.52
17 | CCC[C@H](NC(=O)[C@@H](O)C(C)(C)C)C(=O)Nc1ncc([C@H](C)CCCC(C)(C)OC)s1 | 8.00 | 8.94

Row | Compound | pIC50 (Gamma-secretase [1]) | pIC50 (Gamma-secretase [2])
18 | CCC[C@H](NC(=O)Cc1cc(F)cc(F)c1)C(=O)Nc1nc(C)c(C(C)NCC(C)C)s1 (stereo in doubt; 34) | 8.00 | 8.32
19 | CCC[C@H](NC(=O)Cc1cc(F)cc(F)c1)C(=O)Nc1ncc(CN2CCOCC2)s1 | 7.52 | 7.90
20 | CC[C@H](NC(=O)CCc1cc(F)cc(F)c1)C(=O)Nc1ncc([C@H](C)CCCC(C)(C)OC)s1 | 6.14 | 7.09
21 | CCC[C@H](NC(=O)Cc1cc(F)cc(F)c1)C(=O)Nc1nc(C)c(C(C)N2CCN(C)CC2)s1 (stereo partly specified) | 7.55 | 7.58
22 | CCCCNC(C)c1sc(NC(=O)[C@H](CCC)NC(=O)Cc2cc(F)cc(F)c2)nc1C (stereo partly specified) | 8.15 | 8.43
23 | CCC[C@H](NC(=O)[C@@H](O)C(C)(C)C)C(=O)Nc1ncc(C(C)(C)O)s1 | 7.02 | 7.43
24 | CCC[C@H](NC(=O)Cc1cc(F)cc(F)c1)C(=O)Nc1nc(C)c(C(C)NC)s1 (stereo partly specified) | 7.29 | 7.30
25 | CCC[C@H](NC(=O)Cc1cc(F)cc(F)c1)C(=O)Nc1nc(C)c(C(C)N(C)C)s1 (stereo partly specified) | 7.55 | 7.40
26 | CCC[C@H](NC(=O)[C@@H](O)c1ccccc1)C(=O)Nc1ncc(C(O)(CC)CC)s1 | 8.55 | 8.66
27 | CCC[C@H](NC(=O)Cc1cc(F)cc(F)c1)C(=O)Nc1ncc(C(C)N[C@H](C(=O)OC)C(C)C)s1 (stereo partly specified) | 8.40 | 9.15
28 | CCC[C@H](NC(=O)Cc1cc(F)cc(F)c1)C(=O)Nc1nc(C)c(C(C)NCC(F)(F)F)s1 (stereo partly specified) | 8.00 | 8.35
29 | CCC[C@H](NC(=O)CCc1cc(F)cc(F)c1)C(=O)Nc1ncc(C(C)CCCC(C)(C)O)s1 (stereo partly specified) | 8.22 | 10.30
30 | CCC[C@H](NC(=O)Cc1cc(F)cc(F)c1)C(=O)Nc1nc(C)c(C(C)NCCC(C)(C)C)s1 (stereo partly specified) | 8.23 | 8.70
31 | CCC[C@H](NC(=O)CCc1cc(F)cc(F)c1)C(=O)Nc1ncc(C(C)CCCC(C)(C)OC)s1 (stereo partly specified) | 8.00 | 9.85
32 | CCC[C@H](NC(=O)[C@@H](O)C(C)C)C(=O)Nc1ncc([C@H](C)CCCC(C)(C)OC)s1 | 8.05 | 8.13
33 | CCC[C@H](NC(=O)[C@@H](O)C(C)C)C(=O)Nc1ncc([C@@H](C)CCCC(C)(C)OC)s1 | 8.05 | 9.52

Other lines, results leading:

Row | pIC50 (Gamma-secretase [1]) | pIC50 (Gamma-secretase [2]) | Compound
34 | 7.52 | 7.89 | CCC[C@H](NC(=O)Cc1cc(F)cc(F)c1)C(=O)Nc1nc(C)c(CC)s1
35 | 8.38 | 8.38 | CCC[C@H](NC(=O)Cc1cc(F)cc(F)c1)C(=O)Nc1ncc(C(C)NCC(C)C)s1 (stereo partly specified)
36 | 7.52 | 7.90 | CCCCN(CC)Cc1cnc(NC(=O)[C@H](CCC)NC(=O)Cc2cc(F)cc(F)c2)s1
37 | 7.80 | 8.00 | CCCNC(C)c1cnc(NC(=O)[C@H](CCC)NC(=O)Cc2cc(F)cc(F)c2)s1 (stereo partly specified)
38 | 7.52 | 8.29 | CCC[C@H](NC(=O)Cc1cc(F)cc(F)c1)C(=O)Nc1ncc(C(C)C)s1
39 | 7.70 | 7.56 | CCC[C@H](NC(=O)Cc1cc(F)cc(F)c1)C(=O)Nc1nc(C)c(C(C)=O)s1
40 | 8.59 | 8.92 | CCC[C@H](NC(=O)Cc1cc(F)cc(F)c1)C(=O)Nc1ncc(C(C)NCCC(C)C)s1 (stereo partly specified)
41 | 6.85 | 7.03 | CCC[C@H](NC(=O)Cc1cc(F)cc(F)c1)C(=O)Nc1nc(C)c(C)s1
42 | > 7.46 | 9.10 | CCCC(CCC)c1cnc(NC(=O)[C@H](CCC)NC(=O)Cc2cc(F)cc(F)c2)s1
43 | 6.87 | 6.64 | CCC[C@H](NC(=O)Cc1cc(F)cc(F)c1)C(=O)Nc1ncc(C(C)NCC(C)(C)C)s1 (stereo partly specified)
44 | 9.00 | 8.92 | CCC[C@H](NC(=O)Cc1cc(F)cc(F)c1)C(=O)Nc1ncc(C(O)(CC)CC)s1
45 | 8.00 | 7.97 | CCC[C@H](NC(=O)Cc1cc(F)cc(F)c1)C(=O)Nc1ncc(C(C)N2CCCC2)s1 (stereo partly specified)
46 | 6.81 | 7.38 | CCC[C@H](NC(=O)Cc1cc(F)cc(F)c1)C(=O)Nc1nc(C)c(C(C)NCC)s1 (stereo partly specified)
47 | 7.19 | 8.80 | CCC[C@H](NC(=O)Cc1cc(F)cc(F)c1)C(=O)Nc1ncc(C(C)CC(C)(C)C)s1 (stereo partly specified)
48 | 8.22 | 8.70 | CCCCNC(C)c1cnc(NC(=O)[C@H](CCC)NC(=O)Cc2cc(F)cc(F)c2)s1 (stereo partly specified)
49 | 8.57 | 8.92 | CCC[C@H](NC(=O)Cc1cc(F)cc(F)c1)C(=O)Nc1ncc(C(C)NCCC(C)(C)C)s1 (stereo partly specified)
50 | 7.20 | 6.98 | CCC[C@H](NC(=O)Cc1cc(F)cc(F)c1)C(=O)Nc1ncc(CNCC)s1
51 | 7.37 | 7.53 | CCC[C@H](NC(=O)Cc1cc(F)cc(F)c1)C(=O)Nc1ncc(C(C)NC(C)C)s1 (stereo partly specified)
52 | 6.70 | 7.03 | CCC[C@H](NC(=O)Cc1cc(F)cc(F)c1)C(=O)Nc1ncc(CN)s1
53 | 7.58 | 8.66 | CCC[C@H](NC(=O)Cc1cc(F)cc(F)c1)C(=O)Nc1ncc(C(CC)CC)s1
